# OX1R antag-1: antagonists of human orexin 1 receptor (OX1R). Orexin/Hypocretin receptor type 1 (Homo sapiens), O43613. OX1R-expressing cells, FRET antagonist read-out. inhibition, % at 6.6 µM. actives 1.8% (n = 330,000). AID 485270, 2010; in the data active means inhibition mostly above about 38%, no sharp cut-off; inactive means mostly below about 40%;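 further: 0% = agonist challenge alone and 100% = reference antagonist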
# Target sequence (O43613 whole entry, looked up): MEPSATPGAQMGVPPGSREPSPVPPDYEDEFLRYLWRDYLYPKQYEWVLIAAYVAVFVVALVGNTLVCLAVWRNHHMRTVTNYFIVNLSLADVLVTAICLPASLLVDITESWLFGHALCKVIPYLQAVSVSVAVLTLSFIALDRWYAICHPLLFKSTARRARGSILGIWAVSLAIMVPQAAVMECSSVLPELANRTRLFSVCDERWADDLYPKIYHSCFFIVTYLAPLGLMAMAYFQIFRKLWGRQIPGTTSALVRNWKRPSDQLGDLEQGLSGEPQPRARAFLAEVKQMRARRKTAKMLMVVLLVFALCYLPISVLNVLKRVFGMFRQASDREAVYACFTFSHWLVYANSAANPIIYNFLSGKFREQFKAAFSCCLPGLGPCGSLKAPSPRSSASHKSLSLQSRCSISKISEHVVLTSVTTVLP
# CHO parental Ca: ATP-evoked calcium signal inhibitors, parental CHO, primary screen, counter-screen for OX1R antagonist project, cell-based, fluorescence, Fluo-8 calcium dye; actives 0.63% (n = 330,000); parental CHO-K1, ATP-induced calcium, Fluo-8 fluorescence; inhibition, % at 5.6 µM;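 active means inhibition above that plate's mean sample inhibition plus 3 SD, cut at about 26% in these data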;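 further: 0% = ATP-challenged DMSO wells and 100% = DMSO wells without ATP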
#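 Material: parental CHO cells / Compound: single nominal dose of 5.6 µM per compound / Signal: Fluo-8 fluorescence / Replicates: singlicate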
# TAAR1 antag: human TAAR1 antagonists, primary screen, Fluo-8 calcium fluorescence, CHO RD-HGA16 cells | Trace amine-associated receptor 1 (Homo sapiens), Q96RJ0 | antagonist | inhibition, % at 3 µM | actives 1.5% (n = 360,000) | AID 624466, 2012;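 active means inhibition above a per-plate cutoff, the mean inhibition of test compounds on that plate plus 3 SD, cut at about 49% in these data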;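 further: 0% = DMSO plus EC80 beta-PEA response and 100% = DMSO alone without agonist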
#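 Test system – hTAAR1-expressing CHO RD-HGA16 cells, Gα16-coupled · Also added – β-PEA at EC80 concentration, post-compound challenge · Compound – 3 µM, single point · Incubation – dye loading 75 min at 37 °C, then 30 min room temperature · Measured by – Fluo-8 intracellular calcium dye fluorescence, real-time kinetic reads · Benchmarks – vehicle and agonist controls · Replicates – singlicate, one well per test compound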
# OX1R antag-2: OX1R (HCRTR1) antagonists, primary screen, fluorescence, CHO/OX1R cells, Fluo-8 calcium, orexin A; inhibition, % at 5 µM; Orexin/Hypocretin receptor type 1 (Homo sapiens), O43613; actives 0.43% (n = 330,000); Fluo-8 calcium fluorescence;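 active means inhibition above its plate's threshold, mean inhibition of all tested compounds on the plate plus 3 SD, cut at about 37% in these data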;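 further: 0% = orexin A challenge wells and 100% = SB-334867-A antagonist wells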
# GPR7 antagonist: GPR7 receptor antagonists, primary screen, cell-based, fluorescence, single concentration. Neuropeptides B/W receptor type 1 (Homo sapiens), P48145. GPR7-expressing cells, fluorescence antagonist assay. inhibition, % at 4.4 µM. actives 1.1% (n = 290,000); in the data active means inhibition above about 16%, passing the limit was not always enough;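 further: cells stimulated with the agonist NPW; 0% = agonist with vehicle and 100% = vehicle without agonist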
# TAAR1 agonist: human TAAR1 agonists, primary screen, Fluo-8 calcium fluorescence, CHO RD-HGA16 cells. Trace amine-associated receptor 1 (Homo sapiens), Q96RJ0. vehicle wells 0%, saturating PEA agonist 100%. activation, % at 3 µM. actives 0.99% (n = 360,000);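 active means activation above the mean activation of all test compounds in the run plus 3 SD, cut at about 38% in these data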
#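 Assay system – CHO-derived RD-HGA16 cells with stable Gα16 and human TAAR1 · Compound dosing – one-point dosing at 3 µM (nominal) · Incubation – 17-24 h seeding, 75 min 37 °C dye, 30 min RT · Measured by – kinetic Fluo-8 calcium fluorescence · Control set – DMSO vehicle as 0%, PEA at EC100 as 100% · Repeats – single well for each compound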
# * = called active by the depositor; x = no result given. Sampled rows, rich in hits. Any-hit rate of the full collection: about 4.6%.
SMILES,OX1R antag-1,CHO parental Ca,TAAR1 antag,OX1R antag-2,GPR7 antagonist,TAAR1 agonist
N#C/C(=C\c1ccc(N2CCOCC2)o1)C(=O)NCCc1ccccc1,26,12,32,19,10,41*
COc1ccc(Sc2ccc(NC(=O)c3ccccc3Cl)cc2C#N)cc1,17,21,20,15,5,7
O=C(CSc1cccc[n+]1[O-])Nc1cc([N+](=O)[O-])ccc1Cl,43*,-2,-5,-23,-13,0
O=C1NCCc2cc3c(cc21)OCO3,17,-3,-1,7,3,0
Cc1ccc(SC/C(O)=C(\C#N)c2nc3ccccc3s2)cc1,72,-6,-4,2,4,7
C[n+]1ccc(/C=N/Nc2nc(Cl)c(C#N)c(Cl)c2Cl)cc1,54*,-7,4,0,6,4
N=c1c(C(=O)NCCN2CCOCC2)cc2c(=O)n3ccccc3nc2n1CCc1ccccc1,62*,-7,-13,1,24,16
Cc1ccc(C)c(NC(=S)NNC(=O)c2ccco2)c1,15,-6,-3,-6,-5,16
CCOC(=O)C1CCN(C(=O)c2ccc3c(c2)NC(=O)/C(=C/c2ccccc2)S3)CC1,-2,-15,14,-24,13,-2
O=C(COC(=O)c1ccc(O)cc1)Nc1cc(S(=O)(=O)N2CCOCC2)ccc1Cl,4,4,53*,-9,x,27
O=C(NNc1c(Cl)cc(Cl)cc1Cl)c1cccc([N+](=O)[O-])c1,34,48*,1,8,-11,0
CC(=O)Nc1cccc(-c2cc(NC(C)=O)c3ncc(-c4cccc(C(F)(F)F)c4)n3c2)c1,x,x,50*,x,x,17
O=C(COC(=O)c1ccccc1NC(=O)c1ccco1)Nc1ccc2c(c1)OCO2,72*,-4,28,17,4,8
Cc1ccc(NS(=O)(=O)c2ccc3c(c2)CC(=O)N3)cc1C,5,0,-29,-7,6,8
CC(Sc1nc2ccccc2[nH]1)C(=O)Nc1ccc2c(c1)OCCO2 (stereo unspecified),19,-18,18,-18,8,18
COc1ccc(OC2CCN(S(=O)(=O)c3ccc(OC)cc3)CC2)cc1,0,36*,2,27,34,5
COc1ccccc1N1CCN(C(=O)c2cc3c(C)nc4ccccc4c3o2)CC1,23,-12,54*,-15,-17,5
COc1ccccc1CNC(=O)/C=C/c1ccc(Br)o1,8,-15,-3,-6,-7,-1
O=[n+]1c2c(n([O-])c3cc(F)c(N4CCCC4)cc31)CCC2,68*,3,4,8,6,16
Cc1ccccc1Cn1c(CN2CCN(c3ccc(F)cc3)CC2)nc2c1c(=O)n(C)c(=O)n2C,-3,-6,x,-19,-7,x
COc1ccc(CCN2CC(C#N)=C3c4cc(OC)c(OC)cc4CCN3C2)cc1OC,10,-19,9,-38,-10,4
O=[N+]([O-])c1ccc(N2CCOCC2)cc1O,42*,-11,6,-5,10,0
COc1ccc(N(C)S(=O)(=O)c2c(C)[nH]c(=O)[nH]c2=O)c(OC)c1,4,6,-1,-10,-10,8
O=C(N/C(=C/c1ccc([N+](=O)[O-])cc1)C(=O)N1CCOCC1)c1ccco1,74*,-2,-29,-12,4,0
C#CCOCCOCCOCCNc1nc(N2CCN(C(=O)CCCCCCCCCCNC(=O)[C@H]([C@@H](C)CC)n3cc(CCCCCN)nn3)CC2)nc(N2CCN(C(=O)CCCCCCCCCCNC(=O)[C@@H]([C@H](C)CC)n3cc(CCCCCN)nn3)CC2)n1,-4,79*,x,32,x,x
C=CCNc1nc2c(c(=O)n(C)c(=O)n2C)n1Cc1ccc(F)cc1,29,40*,15,-31,-6,3
COc1ccc(SCC(=O)Nc2ccc(N3CCN(C)CC3)c(F)c2)cc1,11,6,2,-9,-9,25
COC(=O)[C@]12CCCCC=C1N(Cc1ccc3c(c1)OCO3)C(=O)[C@H](CC(=O)NCC1CCCCC1)C2,x,x,50*,x,x,6

# Assay outcomes deposited in PubChem BioAssay by The Scripps Research Institute Molecular Screening Center.
